Data as given in ChEMBL document CHEMBL2150892, “Neuroprotective Tri- and Tetracyclic BChE Inhibitors Releasing Reversible Inhibitors upon Carbamate Transfer” (ACS Med Chem Lett, 2012).
The source made the active and inactive calls. No cut-off for these calls is given here.

Experiments:
[1] = Selectivity ratio of IC50 for Electric eel AChE to IC50 for equine serum BChE
Procedure, shortened: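 Selectivity ratio calculated as IC50(AChE)/IC50(BChE). AChE was from electric eel and BChE from equine serum. Each IC50 is a mean of at least three independent determinations.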

Cholinesterase [2] = target: T1, Cholinesterase (Equus caballus, UniProt P81908); experiment: Inhibition of equine serum BChE using acetylthiocholine as substrate after 2 mins
Procedure, shortened: (§1)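 Enzyme sources were electric eel AChE and equine serum BChE. Values are means of at least three independent determinations.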

Acetylcholinesterase [3] = target: T2, Acetylcholinesterase (Electrophorus electricus, UniProt O42275); experiment: Inhibition of Electric eel AChE using acetylthiocholine as substrate after 2 mins; procedure, shortened: as §1
[4] = Antioxidant activity assessed as trolox equivalents of peroxyl radical scavenging activity by ORAC assay; type: functional
Procedure, shortened: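 ORAC assay: measures how well each compound protects fluorescein from destruction by peroxyl radicals. Capacity is expressed as trolox equivalents, with trolox as the reference.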

HT-22 [5] = experiment: Neuroprotective activity against glutamate-induced oxidative stress in mouse HT22 cells assessed as reduction of intracellular ROS formation at 10 uM after 24 hrs by MTT assay; type: functional, cell-based
Procedure, shortened: (§2)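 Murine hippocampal HT-22 cells, which lack ionotropic glutamate receptors, were challenged with extracellular glutamate to cause oxidative (oxytotic) cell death. Compounds were tested at 10 μM and 5 μM against this glutamate-induced toxicity.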

HT-22 [6] = experiment: Neuroprotective activity against glutamate-induced oxidative stress in mouse HT22 cells assessed as reduction of intracellular ROS formation at 5 uM after 24 hrs by MTT assay; type: functional, cell-based; procedure, shortened: as §2
Cholinesterase [7] = target: T1, Cholinesterase; experiment: Time dependent inhibition of equine serum BChE assessed as stability constants of inhibitor-enzyme complex using acetylthiocholine as substrate after 60 mins
[8] = target: Acetylcholinesterase (Electrophorus electricus) (UniProt O42275); experiment: Inhibition of Electric eel AChE using acetylthiocholine as substrate at 100 uM after 2 mins
Procedure, shortened: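 Enzyme sources were electric eel AChE and equine serum BChE. Values are means of at least three independent determinations. Single-point entries are % inhibition at 100 μM.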

[9] = target: Acetylcholinesterase (Electrophorus electricus) (UniProt O42275); experiment: Time dependent inhibition of Electric eel AChE assessed as stability constants of inhibitor-enzyme complex using acetylthiocholine as substrate at 10 to 50 nM after 60 mins
Acetylcholinesterase [10] = target: T2, Acetylcholinesterase; experiment: Time dependent inhibition of Electric eel AChE assessed as stability constants of inhibitor-enzyme complex using acetylthiocholine as substrate after 60 mins

T2 sequence (O42275 whole entry): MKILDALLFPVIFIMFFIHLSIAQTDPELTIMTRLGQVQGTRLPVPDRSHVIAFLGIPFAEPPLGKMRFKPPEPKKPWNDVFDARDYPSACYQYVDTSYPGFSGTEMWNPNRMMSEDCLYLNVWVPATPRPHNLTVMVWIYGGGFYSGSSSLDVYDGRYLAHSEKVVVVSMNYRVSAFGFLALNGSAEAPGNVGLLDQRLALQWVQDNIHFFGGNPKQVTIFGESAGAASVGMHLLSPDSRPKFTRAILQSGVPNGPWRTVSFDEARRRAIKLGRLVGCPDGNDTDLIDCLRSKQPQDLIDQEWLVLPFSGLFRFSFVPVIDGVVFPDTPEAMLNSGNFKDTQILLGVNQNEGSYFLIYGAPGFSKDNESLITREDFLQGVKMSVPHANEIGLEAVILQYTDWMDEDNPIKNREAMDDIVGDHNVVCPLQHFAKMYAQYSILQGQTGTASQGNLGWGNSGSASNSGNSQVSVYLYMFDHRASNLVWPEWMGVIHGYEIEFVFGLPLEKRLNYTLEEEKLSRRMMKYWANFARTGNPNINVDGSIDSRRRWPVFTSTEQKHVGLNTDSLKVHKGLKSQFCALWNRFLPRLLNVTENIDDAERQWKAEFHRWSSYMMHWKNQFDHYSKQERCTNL
T1 sequence (P81908 whole entry): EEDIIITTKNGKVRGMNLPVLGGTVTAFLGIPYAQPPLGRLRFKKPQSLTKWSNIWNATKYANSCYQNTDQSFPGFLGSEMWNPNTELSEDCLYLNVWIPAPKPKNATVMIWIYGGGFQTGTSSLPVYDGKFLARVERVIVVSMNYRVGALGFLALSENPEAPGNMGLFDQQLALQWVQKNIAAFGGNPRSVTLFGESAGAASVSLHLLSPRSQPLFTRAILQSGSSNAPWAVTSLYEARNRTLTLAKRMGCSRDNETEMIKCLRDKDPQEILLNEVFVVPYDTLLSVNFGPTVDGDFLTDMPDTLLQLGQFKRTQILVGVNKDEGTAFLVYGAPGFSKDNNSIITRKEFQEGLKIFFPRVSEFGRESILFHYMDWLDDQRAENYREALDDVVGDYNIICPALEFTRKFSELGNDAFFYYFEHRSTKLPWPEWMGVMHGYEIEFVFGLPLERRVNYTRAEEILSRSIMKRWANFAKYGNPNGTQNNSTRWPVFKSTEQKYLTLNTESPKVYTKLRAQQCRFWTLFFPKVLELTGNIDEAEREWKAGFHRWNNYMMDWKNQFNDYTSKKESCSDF
Acetylcholinesterase (Electrophorus electricus), sequence (O42275 24-633 limits assumed): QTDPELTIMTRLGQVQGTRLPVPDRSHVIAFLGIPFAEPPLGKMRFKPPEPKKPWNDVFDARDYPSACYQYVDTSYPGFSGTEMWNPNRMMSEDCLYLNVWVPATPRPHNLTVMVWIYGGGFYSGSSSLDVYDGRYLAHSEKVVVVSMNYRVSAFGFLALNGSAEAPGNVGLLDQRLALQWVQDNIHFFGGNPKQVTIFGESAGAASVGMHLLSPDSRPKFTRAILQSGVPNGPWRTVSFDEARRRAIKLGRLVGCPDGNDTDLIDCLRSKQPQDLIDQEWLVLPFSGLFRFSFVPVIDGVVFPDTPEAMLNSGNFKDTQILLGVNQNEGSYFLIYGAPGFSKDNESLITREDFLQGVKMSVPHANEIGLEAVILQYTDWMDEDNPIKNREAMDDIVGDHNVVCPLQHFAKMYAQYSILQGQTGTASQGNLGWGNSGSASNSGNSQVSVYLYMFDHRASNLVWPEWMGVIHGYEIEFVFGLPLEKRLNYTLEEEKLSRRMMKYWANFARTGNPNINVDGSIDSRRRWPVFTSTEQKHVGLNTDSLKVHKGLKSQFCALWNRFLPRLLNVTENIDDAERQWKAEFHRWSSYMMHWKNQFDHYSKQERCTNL

SMILES	Ratio IC50 [1]	IC50 (Cholinesterase [2]; read-out: IC50) [µM]	IC50 (Acetylcholinesterase [3]; read-out: IC50) [µM]	Ratio [4]	Activity (HT-22 [5])	Activity (HT-22 [6])	IC50 (Acetylcholinesterase [3]; read-out: pIC50 (converted)) [µM]	Ki (Cholinesterase [7]) [µM]	inhibition [8]	inhibition [9]	IC50 (Cholinesterase [2]; read-out: pIC50 (converted)) [µM]	Ki (Acetylcholinesterase [10]) [µM]
Cc1ccccc1NC(=O)Oc1ccc2c(c1)CN1CCCC1N2C (configuration not stated)	16.1	4.11	66.3									
COc1cccc(NC(=O)Oc2ccc3c(c2)CN2CCCC2N3C)c1 (configuration not stated)	5.3	7.52	40.2									
COc1ccc2c(c1)CN1CCCc3ccccc3C1N2C (configuration not stated)	> 6.7	29.7		1.2								
CCCCCCCNC(=O)Oc1ccc2c(c1)CN1CCCc3ccccc3C1N2C (configuration not stated)	> 4000	0.046		0.86	Active							
COc1ccc2c(c1)CN1CCc3ccccc3C1N2C (configuration not stated)	4.2	55.6	232	0.51		inactive						
CN1c2ccc(O)cc2CN2CCCC21 (configuration not stated)	0.75	41	30.6	3.43	Active	Active	30.2					
CN1c2ccc(O)cc2CN2CCCc3ccccc3C21 (configuration not stated)	5.2	7.3	37.8	2.48	Active	Active						
CCCCCCCNC(=O)Oc1ccc2c(c1)CN1CCc3ccccc3C1N2C (configuration not stated)	> 15000	0.06		0.3	Active			0.0127	inactive	inactive		
CN1c2ccc(O)cc2CN2CCc3ccccc3C21 (configuration not stated)	2.5	44.3	110	2.87	Active	Active						
CN1c2ccccc2CN2CCCC21 (configuration not stated)	3.4	38.9	131									
CN1c2ccccc2CN2CCCc3ccccc3C21 (configuration not stated)	> 8.4	23.7										
COc1cccc(NC(=O)Oc2ccc3c(c2)CN2CCc4ccccc4C2N3C)c1 (configuration not stated)	> 900	0.218										
CC(C)c1ccc(NC(=O)Oc2ccc3c(c2)CN2CCCC2N3C)cc1 (configuration not stated)	> 66.6	3										
CN1c2ccccc2CN2CCc3ccccc3C21 (configuration not stated)	3.3	44	145	0.92	inactive							
Cc1ccccc1NC(=O)Oc1ccc2c(c1)CN1CCc3ccccc3C1N2C (configuration not stated)	> 1350	0.144										
CCCCCCCNC(=O)Oc1ccc2c(c1)CN1CCCC1N2C (configuration not stated)	16.6	1.95	32.3	1.03	Active	Active						
CC(C)c1ccc(NC(=O)Oc2ccc3c(c2)CN2CCc4ccccc4C2N3C)cc1 (configuration not stated)	> 1500	0.131										
CCN(C)C(=O)Oc1ccc2c(c1)CN1CCc3ccccc3C1N2C (configuration not stated)	54.2	0.45	24.4	0.65	inactive		234	0.275			24.5	1.12
